From PubChem BioAssay AID493150 (Broad Institute, 2011)
“And” between values parts separate entries of the source, which are not always exact repeats. Equal values may be shown once. Inconclusive results are not listed. The source made the active and inactive calls.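 How the source made its calls: active means compound whose fitted half-maximal growth inhibition concentration stays within ten times its top tested dose in every replicate test; inconclusive means replicate tests disagree, or flat partial inhibition, or poor curve fit; inactive means every replicate test inactive, including wrong-direction or flat responses.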

Tested on: C. albicans CaCi-2 + fluconazole, Alamar Blue growth, 48 h
Experiment: Candida CaCi-2 growth reduction under fluconazole – CaCi-2 strain, Alamar Blue, dry powder, set 5, confirmation (AID 493150)
Conditions: not given
Outline: (§1)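 Material: clinical Candida albicans isolate CaCi-2, resistant to fluconazole. Input: fungal inoculum at starting OD600 of 0.00015. Buffer or medium: RPMI/MOPS defined medium. Reagent: fluconazole 8 µg/mL. Incubation: 48 h humidified 37 °C exposure, 2 h room-temperature dye step. Signal: Alamar Blue fluorescence, Ex 544/Em 590 nm.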

SMILES	AC50
COC(=O)Cn1nc(-c2cccc(C)c2)c2ccccc21	0.647 µM
COC(=O)Cn1nc(-c2ccccc2)c2cc(C)ccc21	3.28 µM
COC(=O)Cn1nc(-c2ccccc2)c2cc(OC)ccc21	10.4 µM
COC(=O)Cn1c2ccccc2c2nc3n(c(=O)c21)CCS3	3.83 µM
COC(=O)Cn1nc(-c2ccc(F)cc2)c2ccccc21	5.61 µM
COC(=O)Cn1nc(-c2cccc(F)c2)c2ccccc21	1.41 µM
COC(=O)Cn1nc(-c2ccccc2)c2ccc(C)cc21	3.14 µM
COC(=O)Cn1nc(-c2ccccc2OC)c2ccccc21	6.22 µM
COC(=O)Cn1nc(-c2ccccc2)c2cc(F)ccc21	4.63 µM
COC(=O)Cn1nc(-c2ccccc2)c2ccc(Cl)cc21	3.79 µM
COC(=O)Cn1nc(-c2ccccc2)c2ccc(OC)cc21	7.51 µM
COC(=O)Cn1nc(-c2ccc(OC)cc2)c2ccccc21	4.22 µM
COC(=O)Cn1nc(-c2ccccc2)c2ccccc21	1.2 µM
COC(=O)Cn1nc(-c2ccccc2)c2ccc(F)cc21	5.1 µM
O=C(Cn1c2ccccc2c2nc3n(c(=O)c21)CCS3)N1CCCC1	1.04 µM and 1.87 µM
COC(=O)Cn1nc(-c2cccc(OC)c2)c2ccccc21	0.44 µM

Tested on: not listed separately
Experiment: as above
Conditions: C. albicans CaCi-2 + fluconazole, Alamar Blue growth, 48 h; at 10 µM (top of the series)
Outline: as §1

SMILES	activity change, negative = inhibition
COC(=O)Cn1nc(-c2cncnc2)c2ccccc21	-5.14% (inactive)

Same assay, conditions: C. albicans CaCi-2 (fluconazole-resistant clinical isolate) + fluconazole, Alamar Blue growth, 48 h; at 12 µM (top of the series)

SMILES	activity change, negative = inhibition
CC(C)(C)OC(=O)Cn1nc(-c2ccccc2)c2ccccc21	17.1% (inactive)
COC(=O)CCn1nc(-c2ccccc2)c2ccccc21	1.2% (inactive)
N#CCn1nc(-c2ccccc2)c2ccccc21	-18.5% (inactive)
COC(=O)Cn1nc(-c2ccc(C(F)(F)F)cc2)c2ccccc21	-0.629% (inactive)
CCOC(=O)Cn1nc(-c2ccccc2)c2ccccc21	4.8% (inactive)
c1ccc(-c2nn(Cc3ncco3)c3ccccc23)cc1	1.86% (inactive)
COCCn1nc(-c2ccccc2)c2ccccc21	-9.42% (inactive)
COC(=O)Cn1nc(-c2ccccc2)c2ccc(C#N)cc21	-14.7% (inactive)
c1ccc(-c2nn(Cc3nn[nH]n3)c3ccccc23)cc1	-7.06% (inactive)
CC(C)OC(=O)Cn1nc(-c2ccccc2)c2ccccc21	11.7% (inactive)
O=C(Cn1nc(-c2ccccc2)c2ccccc21)Oc1ccccc1	-4.43% (inactive)
